Data as given in the RNAGym collection of RNA variant scans (doi:10.1126/science.aae0568).
This sample holds only a part of the variants without activity.

B1: tRNA (parent)
chain: GUUCCGUUGGCGUAAUGGUAACGCGUCUCCCUCCUAAGGAGAAGACUGCGGGUUCGAGUCCCGUACGGAACG

Variants of: B1
Test: yeast fitness relative to wild type (ratio to wild type); higher = fitter; tRNA-Arg(CCU), competitive growth, 37 C, YPD
Summary of the method: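 For this measurement, the tRNA-Arg(CCU) gene was varied by chemical synthesis at a 3% per-site mutation rate across 69 sites, and each variant was placed at the native genomic locus in Saccharomyces cerevisiae. The pooled strains went through a 24-hour competition in YPD at 37°C in six parallel replicates, with amplicons from start and end populations read by 100-nucleotide paired-end sequencing. Darwinian fitness relative to wild type followed from the change in each genotype's frequency. Genotypes needed ≥ 100 starting reads, and estimates < 0.5 were set to 0.5.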

Variant | yeast fitness
GUUCCGUUGGCGUAUUGGUAACGCGUCUCCCUCCUAAGGACAAGACUGCGGGUUCGAGUCCCGUACGGAACG | 0.784
GUUCCGUUGGCGUAUUGGUAACGCGUCUCCCUCCUAAGGAGAAGACUGCGGGUUCAAGUCGCGUAUGGAACG | ≤ 0.5
GUUCCGUUGGCGUAUUGGUAACGCGUCUCCCUCCUAAGGAGAAGACUGCGGGUUCGAGUCCCGUAUGGAACG | 0.738
GUUCCGUUGGCGUAUUGGUAACGCGUCUCCCUCCUAAGGAGAAGACUGCGGGUUCGAGUCCCGUAAGGAACG | 0.649
GUUCCGUUGGCGUAUUGGUAACGCGUCUCCAUCCUAAGGAGAAGACUGCGGGUUCGAGUGCCGUACGGAACG | ≤ 0.5
GUUCCGUUGGCGUAUUGAUAACGCGUCUCCCUCCUAAGGAGUAGACUGCGGGUUCGAGUCCCGUACGGAACG | 0.567
GUUCCGUUGGCGUAUUGGUAACGCGUCUCCCUUCUAAGGAGAAGACUGCGGGUUCGAGUCCCGUACGGAACG | 0.724
GUUCCGUUGGCGUAUUGGUAACGCGUCUCCCUGCUAAGGAGAAGACUGCGGGUUCGAGUCCGGUAUGGAACG | ≤ 0.5
GUUCCGUUGGCGUAUUGGUAACGCGUCUCCCUCCUAAGGAGAAGAGUGCGGGUUAGAGUCCCGUACGGUACG | ≤ 0.5
GUUCCGUUGGCGUAUUGGUAACGCGUCUCCCUCCUAAGGAGAAGACUGCGGCUUCGAGUCCCGUACGGAACG | ≤ 0.5
GUUCCGUUGGCGUAUUGGUAACGCGUCUCCCUCCUAAGGAGAAGACUGCGGAUUCGAGUCCCGUACGGAACG | 0.606
GUUCCGUUGGCGUAUUAGUAACGCGUCUGCCUCCUAAGGAGAAGACUGCGGGUUCGAGUCCCGUACGGAACG | ≤ 0.5
GUUCCGUUGGCGUAUUGGUAACACGUCUCCCUCAUAAGGAGAAGACUGGGGGUUCGGGUCCCGUACGGAACG | 0.57
GUUCCGUUGGCGUAUUGGUAACGCGUCUCCUUCCUAAGGAGAAGACUGCGGGUUCGAGUCCCGUACAGAACG | 0.565
GUUCCGUUGGCGUAUUGGUAACGCGUCUCCUUCCUAAGGAGAAGACUGCGGAUUCGUCUCCCGUACGGAACG | ≤ 0.5
GUUCCGUUGGCGUAUUGGUAACGCGUCUCCCUCCUAAGGAGAAGACUGCGGGUUCGAGUCCCAUACGGAACG | 0.675
GUUCCGUUGGCGUAUUGGUAACGCGUCUCCCUCCUAAAGAGAAGAGUGCGGGUUCCAGUCCCGUACGGAACG | ≤ 0.5
GUUCCGUUGGCGUAUUGGUAACGCGUCUCCCUCGUAAGGAGAAGACUGCGAGUUCGAGUCCCGUAUGGAACG | 0.584
GUUCCGUUGGCGUAUUGGUAACGCGUCUCCCUCCUAAGGAGAAGAUUGCGGGUUCGAGUCCCGUAUGGGACG | ≤ 0.5

Variant | yeast fitness
GUUCCGUUGGCGUAUUGGUAACGCGUCUCCCUCCUAAGGAGAAGACUGCGGGUUCCAGUCCCGUACUGAACG | ≤ 0.5
GUUCCGUUGGCGUAUUGGUAACGCGUCUCCGUCCUAAGGAGAAGACUGCGGGUGCGAGUCCCGUACGGAACG | ≤ 0.5
GUUCCGUUGGCGUAUUGGUAACGCAUAUCCCUUCUAAGGAGAAGACUGCGGGUUCGAGUCCCGUACGGAACG | 0.512
GUUCCGUUGGCGUAUUGGUAACGCGUCUCCCUCCUAAGGAGAAGACUGCGGGUUCGAGUGCCGUAGGGAACG | ≤ 0.5
GUUCCGUUGGCGUAUUGGUAACGCGUCUCCCUCCUAAGGAGAAGACUGCGGGUUCGAGUCCCGUACGCAACG | 0.671
GUUCCGUUGGCGUAUUGAUAACGCGUCUCCCUCCUAAGGAGAAGACUGCGGGUUCGAAUCCCGUACGGAACG | ≤ 0.5
GUUCCGUUGGCGUAUUGGUAACACGUCUCCCUCCUAAGGAGAAGACUGGGGGUUCGAGUCCCGUACGGAACG | 0.583
GUUCCGUUGGCGUAUUGGUAACGCCUCUCCCUCCUAAGGAGAAGACUGCGGGUUCGAGUCCCGUACAGAACG | ≤ 0.5
GUUCCGUUGGCGUAUUGGUAACGCGUCUCCCUCCUAAGGAGAAGACUGUGGGUUCGAGUCCCGUACGGAACG | 0.731
GUUCCGUUGGCGUAUUGGUAACGCGUCUCCCUCCUAAGGAGAAGACUGGGGGUUCGAGUCCCGUACGGAGCG | 0.576
GUUCCGUUGGCGUAUUAGUAACGCGUCUCCCUCGUAAGGAGAAGAAUGCGGGUUCGAGUCCCGUACGGAACG | 0.569
GUUCCGUUGGCGUAUUGGUAACGCGUCUCCCUCCUAACGAGAAGACUGCCGGUUCGAGUUCCGUACGGAACG | ≤ 0.5
GUUCCGUUGGCGUAUUGGUAACGCGUCUCCCUCCUAAGGAGAAGACUGCGGGUUCGAGUACCAUACGGAACG | ≤ 0.5
GUUCCGUUGGCGUAUUGAUAACGCGUAUCCCUCCUAAGGAGAAGACUGCGGGUUCGAGUCCCGUACGGAACG | 1.03
GUUCCGUUGGCGUAUUGGUAACCCGUCUCCCUACUAAGGAGAAGACUGCGGGUUCGAGUCCCAUACGGAACG | ≤ 0.5
GUUCCGUUGGCGUAUUGGUAACGCGUCUCCCUCCUAAGGAGAAGACUGCGGGUUCGACUCCCGUAUGGAACG | 0.631
GUUCCGUUGGCGUAUUGGUAACGCGUCUCCCUCCUAAGGAGAAGACUGCGGGUUCGAGUCCCGUAUGGUACG | 0.566
GUUCCGUUGGCGUAUUGGUAACGCGUCUCCCUCCUAACAAGACGACUGCGGGUUCGAGUCUCGUACGGAACG | ≤ 0.5
